≈ marks a conversion by molar mass, not a printed value. Calls of active or inactive are those of the source. The calls are words filed in the database; no cut-off is given here.
Experiments:
[1] = Ratio of drug uptake in Wistar-Hannover rat unbound liver to plasma concentration at 10 mg/kg, po hydrochloride salt form of compound after 6 hrs by LC/MS-MS analysis; type: ADME, organism-based; settings: liver and plasma
Procedure, shortened: (§1)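 Male Wistar-Hannover rats (n = 2 or 3) dosed orally as a suspension in 0.5% methyl cellulose with 0.1% Tween 80. Plasma and liver sampled 6 h post-dose. Kp is total liver/plasma; Kpu,u uses unbound fractions from equilibrium dialysis of plasma and liver.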

[2] = Drug uptake in Wistar-Hannover rat liver at 10 mg/kg, po using hydrochloride salt form of compound after 6 hrs by LC/MS-MS analysis; type: ADME, organism-based; settings: read-out: Drug uptake
Procedure, shortened: (§2)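 Male Wistar-Hannover rats, n = 2 or 3, given an oral suspension in 0.5% methyl cellulose with 0.1% Tween 80; one compound was dosed as the HCl salt. Total plasma and liver concentrations were measured 6 h post-dose. Kp = liver/plasma total concentration. Kpu,u uses fu values from equilibrium dialysis.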

[3] = Drug uptake in Wistar-Hannover rat assessed as plasma concentration at 10 mg/kg, po hydrochloride salt form of compound after 6 hrs by LC/MS-MS analysis; type: ADME, organism-based; procedure, shortened: as §2
[4] = Ratio of drug uptake in Wistar-Hannover rat liver to plasma at 10 mg/kg, po hydrochloride salt form of compound after 6 hrs by LC/MS-MS analysis; type: ADME, organism-based; settings: liver and plasma; procedure, shortened: as §1
[5] = Apparent permeability in MCDKII-LE cells at 2 uM incubated for 30 mins; type: ADME, cell-based, Canis lupus familiaris, MDCKII-LE; settings: dog, MDCK
Procedure, shortened: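 MDCK-LE (low-efflux) cell monolayers with a 30 min pre-incubation. Read-out is apparent passive permeability (Papp, 10^-6 cm/s).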

Acetyl-CoA carboxylase 1 = Acetyl-CoA carboxylase 1 (Homo sapiens, UniProt Q13085); assay: Inhibition of recombinant human ACC1 using acetyl coA as substrate incubated for 1 hr by transcreener fluorescence polarization assay
Procedure, shortened: (§3)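 Recombinant human enzyme, Transcreener assay run per an earlier protocol. IC50 is the geometric mean of at least three replicates, also given as pIC50 ± SD.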

Acetyl-CoA carboxylase 2 = Acetyl-CoA carboxylase 2 (Homo sapiens, UniProt O00763); assay: Inhibition of recombinant human ACC2 using acetyl coA as substrate incubated for 1 hr by transcreener fluorescence polarization assay; procedure, shortened: as §3
OATP1B1 = target: T1, OATP1B1 (Homo sapiens, UniProt Q9Y6L6); assay: Substrate activity at human OATP1B1 stably expressed in HEK293 cells assessed as ratio of total to passive cellular uptake at 1 to 3 uM incubated for 0.5 to 4 mins by LC/MS-MS analysis; type: ADME, cell-based; settings: HEK293 cells stably expressing human OATP1B1, dose 1-3 µM, time 0.5-4 min
T1 sequence (Q9Y6L6 whole entry): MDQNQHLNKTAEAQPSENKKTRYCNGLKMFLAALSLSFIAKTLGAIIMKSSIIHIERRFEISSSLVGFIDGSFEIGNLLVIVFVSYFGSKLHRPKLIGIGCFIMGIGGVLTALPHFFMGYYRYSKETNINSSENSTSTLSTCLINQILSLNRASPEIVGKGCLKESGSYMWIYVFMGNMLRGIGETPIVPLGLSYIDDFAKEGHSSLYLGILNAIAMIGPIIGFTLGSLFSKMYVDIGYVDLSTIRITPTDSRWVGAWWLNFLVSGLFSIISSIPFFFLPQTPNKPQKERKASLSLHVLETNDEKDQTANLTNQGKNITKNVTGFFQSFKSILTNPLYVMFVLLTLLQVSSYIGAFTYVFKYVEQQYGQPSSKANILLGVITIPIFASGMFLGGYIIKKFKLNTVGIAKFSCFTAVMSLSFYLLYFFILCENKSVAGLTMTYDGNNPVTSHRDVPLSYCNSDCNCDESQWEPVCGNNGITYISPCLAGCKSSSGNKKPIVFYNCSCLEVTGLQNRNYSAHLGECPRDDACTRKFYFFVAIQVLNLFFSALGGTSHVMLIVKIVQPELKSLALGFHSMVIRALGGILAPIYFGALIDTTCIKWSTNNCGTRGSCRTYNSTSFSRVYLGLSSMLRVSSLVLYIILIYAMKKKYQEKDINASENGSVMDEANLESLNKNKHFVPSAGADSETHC
Procedure, shortened: (§4)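 Stably transfected HEK293 cells and wild-type parental cells, cultured to confluency in DMEM with 10% heat-inactivated FBS and 5 µg/mL blasticidin. Uptake at 1–3 µM in HBSS/20 mM HEPES pH 7.4, 37 °C, 0.5–4.0 min. Cells washed in ice-cold buffer, lysed in MeOH, quantified by LC-MS/MS and normalized to protein. Ratio is transfected/parental uptake; >2 denotes substrate.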

[6] = Metabolic intrinsic clearance in human hepatocytes assessed per million cells incubated for 2 hrs; type: ADME, cell-based, Hepatocyte; settings: read-out: CLH
Procedure, shortened: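 Cryopreserved human hepatocytes incubated for 2 h. In vitro half-lives scaled to intrinsic clearance, expressed per 10^6 cells.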

[7] = Clearance in Wistar-Hannover rat plasma at 1 mg/kg, iv and measured up to 24 hrs by LC/MS-MS analysis; type: ADME, organism-based
Procedure, shortened: (§5)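 Male Wistar-Hannover rats (240–350 g) with jugular vein cannulas, dosed 1 mg/kg IV (2 mL/kg) or PO. IV vehicle was 10% DMSO/90% of 20% sulfobutylether-β-cyclodextrin in water, or 10% DMSO/30% PEG400/60% water. Plasma was analysed by LC-MS/MS. Parameters come from plasma concentration–time data, n = 2: Cmax observed directly, AUC0-24 by the linear trapezoidal rule, CL = IV dose/AUC, Vss = dose/(AUC × elimination rate constant).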

[8] = Apparent volume of distribution at steady state in Wistar-Hannover rat plasma at 1 mg/kg, iv and measured up to 24 hrs by LC/MS-MS analysis; type: ADME, organism-based; settings: read-out: Vdss(app); procedure, shortened: as §5
[9] = Half life in Wistar-Hannover rat plasma at 1 mg/kg, iv and measured up to 24 hrs by LC/MS-MS analysis; type: ADME, organism-based; procedure, shortened: as §5
[10] = Fraction unbound in rat liver by equilibrium dialysis method
[11] = AUC (0 to 24 hrs) in Wistar-Hannover rat plasma at 1 mg/kg, iv and measured up to 24 hrs by LC/MS-MS analysis; type: ADME, organism-based; set-up: route intravenous, dose 1 mg/kg, time <=24
Procedure, shortened: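 Male Wistar-Hannover rats (240–350 g) with jugular vein cannulas were given 1 mg/kg IV at 2 mL/kg. Vehicle, depending on compound, was 10% DMSO/90% of 20% sulfobutylether-β-cyclodextrin in water or 10% DMSO/30% PEG400/60% water. AUC0–24 came from plasma concentration–time data by the linear trapezoidal rule, averaged for n = 2. Lower detection limit was 1 ng/mL.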

Rattus norvegicus [12] = species: Rattus norvegicus; assay: Fraction unbound in rat plasma by equilibrium dialysis method
[13] = Thermodynamic solubility of the compound at pH 1.2 after 24 hrs; type: physicochemical; settings: buffer, read-out: Therm_solubility
OATP1B3 = target: T2, OATP1B3 (Homo sapiens, UniProt Q9NPD5); assay: Substrate activity at human OATP1B3 stably expressed in HEK293 cells assessed as ratio of total to passive cellular uptake at 1 to 3 uM incubated for 0.5 to 4 mins by LC/MS-MS analysis; type: ADME, cell-based; settings: HEK293 cells stably expressing human OATP1B3, dose 1-3 µM, time 0.5-4 min; procedure, shortened: as §4
T2 sequence (Q9NPD5 whole entry): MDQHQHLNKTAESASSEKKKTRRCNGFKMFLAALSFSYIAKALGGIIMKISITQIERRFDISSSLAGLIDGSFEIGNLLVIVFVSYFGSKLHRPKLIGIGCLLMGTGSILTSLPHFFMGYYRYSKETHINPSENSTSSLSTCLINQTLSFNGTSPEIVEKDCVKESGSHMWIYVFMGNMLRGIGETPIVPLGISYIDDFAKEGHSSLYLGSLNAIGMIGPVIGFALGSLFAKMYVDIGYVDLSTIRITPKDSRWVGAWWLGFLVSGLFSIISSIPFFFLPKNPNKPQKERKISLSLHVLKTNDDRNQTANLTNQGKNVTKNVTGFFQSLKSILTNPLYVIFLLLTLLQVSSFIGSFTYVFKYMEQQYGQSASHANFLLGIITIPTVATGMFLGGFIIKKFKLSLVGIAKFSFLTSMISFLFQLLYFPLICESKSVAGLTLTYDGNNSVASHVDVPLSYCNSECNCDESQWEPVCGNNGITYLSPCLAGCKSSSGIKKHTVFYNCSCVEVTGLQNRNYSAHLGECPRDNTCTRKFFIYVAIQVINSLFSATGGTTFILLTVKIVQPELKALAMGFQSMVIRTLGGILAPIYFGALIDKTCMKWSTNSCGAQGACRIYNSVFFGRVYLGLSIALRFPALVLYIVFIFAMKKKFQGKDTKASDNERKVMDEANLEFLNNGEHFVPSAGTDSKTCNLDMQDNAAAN

[14] = Octanol-water partition coefficient, logD of compound at pH 7.4 at 0.5 to 2 mg incubated for 1 hr by HPLC based shake-flask method; type: physicochemical; settings: dose 0.5-2 mg
Procedure, shortened: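 Shake-flask octanol/water partition at pH 7.4.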

[15] = Cmax in Wistar-Hannover rat plasma at 4 mg/kg, po and measured up to 24 hrs by LC/MS-MS analysis; type: ADME, organism-based; set-up: route oral, dose 4 mg/kg, time <=24
[16] = Thermodynamic solubility of the compound at pH 6.5 after 24 hrs; type: physicochemical; settings: buffer, read-out: Therm_solubility
[17] = Thermodynamic solubility of the compound at pH 7.4 after 24 hrs; type: physicochemical; settings: buffer, read-out: Therm_solubility
Homo sapiens = species: Homo sapiens; assay: Inhibition of ACC (unknown origin) at 100 uM
Rattus norvegicus [18] = assay: Effect on triglyceride accumulation in Sprague-Dawley rat high fat dietary model at 10 mg/kg, po assessed as reduction in triglyceride level after 42 days by XPT clinical analyzer; type: functional, organism-based; settings: time 42.0 day
Procedure, shortened: (§6)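 High-fat-diet-fed Sprague-Dawley rats dosed orally for 42 days, with chow-fed and vehicle controls, n = 10 per group. Read-out is hepatic triglyceride, reported as mean ± SEM.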

Rattus norvegicus [19] = assay: Effect on triglyceride accumulation in po dosed Sprague-Dawley rat high fat dietary model assessed as reduction in triglyceride level after 42 days by XPT clinical analyzer; type: functional, organism-based; settings: time 42.0 day; procedure, shortened: as §6
Rattus norvegicus [20] = assay: Inhibition of DNL in po dosed Sprague-Dawley rat assessed as reduction in DNL level in liver pretreated with one hr followed by [14C]-acetate treatment and measured after 1 hr; type: functional, organism-based
Procedure, shortened: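 Sprague-Dawley rats given single oral doses of 0.03–300 mg/kg in 0.5% methyl cellulose vehicle, n = 16 per dose. Read-out is incorporation of 14C-acetate into lipids in liver, bone marrow and lung, measured at 2 h post-dose relative to vehicle. Data are mean ± SEM. EC50 is reported with a 95% confidence interval.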

Acetyl-CoA carboxylase 2, sequence (O00763 whole entry): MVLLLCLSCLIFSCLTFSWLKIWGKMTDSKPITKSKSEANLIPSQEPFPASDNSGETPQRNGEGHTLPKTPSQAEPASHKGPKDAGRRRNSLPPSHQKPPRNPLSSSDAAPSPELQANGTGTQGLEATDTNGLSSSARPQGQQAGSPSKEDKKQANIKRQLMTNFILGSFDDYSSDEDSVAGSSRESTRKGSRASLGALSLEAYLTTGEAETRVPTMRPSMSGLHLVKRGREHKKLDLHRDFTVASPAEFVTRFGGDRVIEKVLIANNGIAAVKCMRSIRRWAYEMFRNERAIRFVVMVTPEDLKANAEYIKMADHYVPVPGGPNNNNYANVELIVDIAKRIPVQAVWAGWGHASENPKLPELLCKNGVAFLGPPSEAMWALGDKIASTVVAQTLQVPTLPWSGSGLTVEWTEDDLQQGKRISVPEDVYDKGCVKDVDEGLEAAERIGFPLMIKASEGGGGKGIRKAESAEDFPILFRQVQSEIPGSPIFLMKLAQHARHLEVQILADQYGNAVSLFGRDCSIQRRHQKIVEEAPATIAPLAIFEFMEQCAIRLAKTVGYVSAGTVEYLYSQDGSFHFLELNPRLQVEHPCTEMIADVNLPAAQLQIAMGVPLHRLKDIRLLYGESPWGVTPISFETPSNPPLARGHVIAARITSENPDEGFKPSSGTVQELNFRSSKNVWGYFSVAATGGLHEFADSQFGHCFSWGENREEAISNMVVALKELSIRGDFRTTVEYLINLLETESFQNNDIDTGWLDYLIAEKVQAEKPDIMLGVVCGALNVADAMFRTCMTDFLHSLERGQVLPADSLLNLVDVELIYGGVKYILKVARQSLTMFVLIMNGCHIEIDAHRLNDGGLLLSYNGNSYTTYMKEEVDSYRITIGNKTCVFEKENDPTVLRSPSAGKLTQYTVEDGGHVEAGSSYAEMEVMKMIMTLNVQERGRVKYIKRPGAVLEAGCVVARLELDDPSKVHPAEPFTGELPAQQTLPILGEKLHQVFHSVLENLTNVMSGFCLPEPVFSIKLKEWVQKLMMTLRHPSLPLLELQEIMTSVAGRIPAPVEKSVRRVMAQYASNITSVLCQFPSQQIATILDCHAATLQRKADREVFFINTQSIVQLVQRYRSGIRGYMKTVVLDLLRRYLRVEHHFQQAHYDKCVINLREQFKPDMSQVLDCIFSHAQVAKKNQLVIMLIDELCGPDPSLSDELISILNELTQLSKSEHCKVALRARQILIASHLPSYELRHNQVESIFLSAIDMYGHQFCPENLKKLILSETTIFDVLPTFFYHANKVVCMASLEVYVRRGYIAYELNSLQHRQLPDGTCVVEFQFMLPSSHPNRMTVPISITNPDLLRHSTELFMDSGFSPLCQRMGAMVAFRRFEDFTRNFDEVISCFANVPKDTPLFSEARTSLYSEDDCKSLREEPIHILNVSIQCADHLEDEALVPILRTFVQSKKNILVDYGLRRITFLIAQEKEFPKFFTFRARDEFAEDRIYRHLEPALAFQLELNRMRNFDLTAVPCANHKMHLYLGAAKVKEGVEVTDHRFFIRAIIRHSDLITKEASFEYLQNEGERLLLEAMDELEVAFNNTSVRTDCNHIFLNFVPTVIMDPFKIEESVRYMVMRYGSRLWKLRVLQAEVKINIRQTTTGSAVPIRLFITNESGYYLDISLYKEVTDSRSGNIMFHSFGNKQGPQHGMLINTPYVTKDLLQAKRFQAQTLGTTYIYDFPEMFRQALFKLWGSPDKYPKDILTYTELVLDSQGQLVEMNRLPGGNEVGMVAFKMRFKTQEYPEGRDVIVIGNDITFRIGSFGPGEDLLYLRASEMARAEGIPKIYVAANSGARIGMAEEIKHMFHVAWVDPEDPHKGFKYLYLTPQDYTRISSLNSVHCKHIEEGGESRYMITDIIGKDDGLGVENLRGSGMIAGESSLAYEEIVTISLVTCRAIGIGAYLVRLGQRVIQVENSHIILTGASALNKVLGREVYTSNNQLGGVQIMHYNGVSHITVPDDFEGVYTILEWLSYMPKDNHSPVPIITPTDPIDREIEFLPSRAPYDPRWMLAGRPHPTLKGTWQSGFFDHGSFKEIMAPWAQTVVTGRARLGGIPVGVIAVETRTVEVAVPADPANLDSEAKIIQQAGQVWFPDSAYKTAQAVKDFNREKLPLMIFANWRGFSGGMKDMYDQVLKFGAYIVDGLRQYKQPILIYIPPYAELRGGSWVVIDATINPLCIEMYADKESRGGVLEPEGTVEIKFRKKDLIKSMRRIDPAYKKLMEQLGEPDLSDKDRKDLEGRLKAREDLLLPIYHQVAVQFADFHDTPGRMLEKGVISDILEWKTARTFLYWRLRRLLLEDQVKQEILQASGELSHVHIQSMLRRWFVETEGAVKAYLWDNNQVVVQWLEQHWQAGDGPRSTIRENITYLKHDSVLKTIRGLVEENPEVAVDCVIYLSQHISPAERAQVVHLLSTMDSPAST

| Structure (SMILES) | Papp at 0.5 h, 2 µM [5] | IC50 (Acetyl-CoA carboxylase 1) | IC50 (Acetyl-CoA carboxylase 2) | logD at 1 h [14] | other results |
| --- | --- | --- | --- | --- | --- |
| CC(C)n1ncc2c1C(=O)CC1(CCN(C(=O)c3cc(-c4ccc(C(=O)O)cc4)nc(N(C)C)c3)CC1)C2.Cl | – | – | – | – | Kp uu at 6 h [1]: 79; concentration at 6 h [2]: 9920 ng/mL; concentration at 6 h [3]: 57.4 ng/mL; Kp at 6 h [4]: 173 |
| Cc1nc2cc(C(=O)N3CCC4(CC3)CC(=O)c3c(c(C(=O)O)nn3C(C)C)C4)ccc2[nH]1 | 0.5 ×10⁻⁶ cm/s | 12000 nM | 1200 nM | – | – |
| CC(C)n1ncc2c1C(=O)CC1(CCN(C(=O)c3cc(-c4ccc(C(=O)O)cc4)nc(N(C)C)c3)CC1)C2 | 13 ×10⁻⁶ cm/s | 7.7 nM | 5.6 nM | 1.4 | uptake ratio at up to 3 µM (OATP1B1): 2.1; hepatocyte CLint [6]: < 3 µL/min/1e6 cells; clearance [7]: 31.3 mL/min/kg; Vd [8]: 5.2 L/kg; half-life [9]: 7.5 h; fraction unbound [10]: 0.026; AUC(0-t) [11]: 519 ng·h/mL; fraction unbound (Rattus norvegicus [12]): 0.057; solubility thermodynamic at 24 h [13]: 2 µM (≈ 1.03 µg/mL); uptake ratio at up to 3 µM (OATP1B3): 1.4; Cmax [15]: < 1 ng/mL; solubility thermodynamic at 24 h [16]: 3 µM (≈ 1.55 µg/mL); solubility thermodynamic at 24 h [17]: 13 µM (≈ 6.7 µg/mL) |
| CC(C)(C)n1cc2c(n1)C(=O)CC1(CCN(C(=O)c3ccc4[nH]nc(C(=O)O)c4c3)CC1)O2 | < 0.4 ×10⁻⁶ cm/s | 130 nM | 33 nM | – | – |
| CN(C)c1cc(C(=O)N2CCC3(CC2)CC(=O)c2nn(C(C)(C)C)cc2O3)cc(-c2ccc(C(=O)O)cc2)n1 | 0.5 ×10⁻⁶ cm/s | 17 nM | 9.4 nM | 0.8 | hepatocyte CLint [6]: 7.5 µL/min/1e6 cells |
| CC(C)(C)n1cc2c(n1)C(=O)CC1(CCN(C(=O)c3cccc(-c4ccc(C(=O)O)cc4)c3)CC1)O2 | 2.5 ×10⁻⁶ cm/s | 440 nM | 92 nM | – | – |
| CC(C)(C)n1cc2c(n1)C(=O)CC1(CCN(C(=O)c3cccc(-c4cccc(C(=O)O)c4)c3)CC1)O2 | 1.3 ×10⁻⁶ cm/s | 1500 nM | 200 nM | – | – |
| CC(C)(C)n1cc2c(n1)C(=O)CC1(CCN(C(=O)c3ccnc(-c4ccc(C(=O)O)cc4)c3)CC1)O2 | – | 1100 nM | 190 nM | -0.4 | – |
| COc1cc(C(=O)N2CCC3(CC2)CC(=O)c2c(cnn2C(C)C)C3)cc(-c2ccc(C(=O)O)cc2)n1 | – | – | – | – | inhibition (Homo sapiens): inactive; Activity (Rattus norvegicus [18]): Active; Activity (Rattus norvegicus [19]): Dose-dependent effect; inhibition (Rattus norvegicus [20]): Dose-dependent effect |
